HCV NS3 hel inh: inhibitors of HCV NS3 helicase, primary screen, biochemical, Cy5 molecular beacon fluorescence; NS3 helicase DNA unwinding; 0.56% of 290,000 active; Hepatitis C virus NS3 helicase; inhibition, % at 10.9 µM;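 active = inhibition above the mean of all tested compounds plus 3 SD, set per campaign, cut at about 35% in these data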;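 also: 0% = DMSO wells and 100% = thioflavine S control wells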
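Measured by: Cy5 fluorescence, 0 and 60 min reads / Assay system: NS3 helicase fragment of HCV / Control set: low DMSO, high thioflavine S at 110 µM / Times: 1 h reaction at 25 °C, ATP-initiated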
EBNA-1 inhibitor: EBNA-1 DNA-binding inhibitors, primary screen, biochemical, fluorescence polarization. inhibition, % at 14.8 µM. 0.34% of 300,000 active. AID 1950, 2009; in the data active = inhibition above about 28%
DNA FID counter: compounds displacing fluorescent DNA intercalator, primary screen, artefact control for HCV NS3 helicase inhibitor project, biochemical, FID fluorescence | AID 1845, 2009 | inhibition, % at 7.9 µM | 0.17% of 290,000 active | DNA fluorescent intercalator displacement; in the data active = inhibition above about 37%;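 also: 0% = vehicle and 100% = reference compound; higher means more ethidium bromide displaced from hairpin DNA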
ZTA counter: counter-screen for EBNA-1 inhibitors: inhibitors of Epstein-Barr virus ZTA | P03206 | ZTA-DNA binding, fluorescence polarization | inhibition, % at 11 µM | 0.15% of 320,000 active | AID 2234; in the data active = inhibition above about 33%
Target sequence (P03206 whole entry, looked up): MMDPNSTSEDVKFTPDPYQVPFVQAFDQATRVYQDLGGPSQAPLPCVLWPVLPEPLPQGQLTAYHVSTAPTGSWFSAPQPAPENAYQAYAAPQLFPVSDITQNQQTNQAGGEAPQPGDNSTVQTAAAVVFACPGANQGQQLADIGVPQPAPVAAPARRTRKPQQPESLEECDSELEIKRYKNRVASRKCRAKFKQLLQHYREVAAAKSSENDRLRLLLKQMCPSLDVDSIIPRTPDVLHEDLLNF
NR3A LBD binder: binders of NR3A ligand-binding domain, primary screen, biophysical, differential scanning fluorimetry, uHTS. NR3A LBD differential scanning fluorimetry, Tm shift; 0% = protein alone, 100% = glycine-bound protein. Tm shift relative to glycine control, % at 25 µM. 2.5% of 340,000 active;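 active = melting temperature shift of at least 10% of the positive control shift, at one fixed dose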
FGF22 binding-1: binders of human FGF22 protein, primary screen, FGF22 synaptogenesis inhibitor project, biophysical, thermal shift, single point | recombinant FGF22 thermal shift, SYPRO orange fluorescence; percent of sucrose octasulfate shift, DMSO zero | activity (Tm shift, normalised), % at 9.99 µM | 1.5% of 340,000 active | AID 651658, 2012;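 active = mean Tm shift, scaled 0 neutral to 100 positive control, at about 1.3% or above, every replicate too, limit read from the data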
Target sequence (Q9HCT0 whole entry, looked up): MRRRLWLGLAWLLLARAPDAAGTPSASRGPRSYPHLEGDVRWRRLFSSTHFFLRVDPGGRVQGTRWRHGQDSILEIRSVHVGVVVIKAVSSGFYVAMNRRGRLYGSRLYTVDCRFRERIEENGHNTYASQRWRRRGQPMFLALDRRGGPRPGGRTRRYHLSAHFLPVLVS
FGF22 binding-2: binders of human FGF22 protein, dose response, FGF22 synaptogenesis inhibitor project, biophysical, thermal shift, cherry-pick retest; thermal shift activity, °C (ΔTm) at 38 µM; AID 720646, 2013; shares compounds with FGF22 binding-1; recombinant FGF22 thermal shift, SYPRO orange fluorescence; 2% of 1,000 active;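 active = fitted rise in melting shift crosses a set limit at or below the top valid dose tested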
FGF22 TSA: binders of human FGF22 protein, dose response, FGF22 synaptogenesis inhibitor project, biophysical, thermal shift, dry powder; shares compounds with FGF22 binding-1; Thermal shift assay, SYPRO orange, melting temperature shift; Tm shift (activity), % at 38 µM; 50 tested, under 10 active;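 active = compounds whose fitted dose curve of melting temperature shift rises past a set threshold within the tested doses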
SYPRO no-protein: compound-only thermal shift signal without protein, dose response, artefact control for FGF22 binder project, biochemical, cherry-picked samples, RT-PCR instrument. shares compounds with FGF22 binding-1. compound-only SYPRO orange thermal shift counter-screen, no protein. AC50, µM (titrated, usually from 38 µM). 2% of 1,000 active;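 active = rising signal whose fitted curve reaches the 0.54 level within the top valid dose, showing a melting point, actives reach about 13 µM in these data; inactive = the rest, including activity in the opposite direction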; also: value is where the raw curve crosses a fixed level and not half-maximal
Numbers without * were called inactive; i = inactive; · = no result shown; [ ] = remark or other dose. A selection: hits, their analogues and other compounds. The true share with any hit is near 3.6%.

SMILES | HCV NS3 hel inh | EBNA-1 inhibitor | DNA FID counter | ZTA counter | NR3A LBD binder | FGF22 binding-1 | FGF22 binding-2 | SYPRO no-protein | others
COc1ccc(C)cc1NC(=O)C1CCN(S(=O)(=O)c2cccs2)CC1 | 2 | 12 | -18 | 0 | 3 | 1.9* | 0.011 | i
CCOC(=O)c1c(NC(=O)C2c3ccccc3Oc3ccccc32)sc(C(N)=O)c1C | -1 | 0 | -3 | 11 | -10 | · | · | ·
Cc1nc(NC(=O)C(Cl)Cl)sc1C(=O)N(C)C | 7 | 1 | -7 | 5 | -3 | · | · | ·
N#Cc1ccc(NC(=O)Nc2cccc(C#N)c2)cc1 | 0 | · | 0 | · | 26* | 1.9* | · | 6.4µM*
O=[N+]([O-])c1ccc(Cl)c(S(=O)(=O)Nc2ccc(S(=O)(=O)N3CCOCC3)cc2)c1 | 12 | 1 | -9 | 0 | 0 | 2.2* | 0.15 | i
COc1ccc(C(=O)Nc2nc3ccc4nc(C)sc4c3s2)cc1 | -9 | 7 | 4 | 8 | -1 | 0 | · | ·
C[C@@H]1CCCCO[C@H](CN(C)C(=O)Nc2ccc(F)cc2)[C@H](C)CN([C@@H](C)CO)C(=O)c2cc(NS(=O)(=O)c3ccccc3)ccc2O1 | · | · | · | · | · | 0 | · | ·
C[C@@H]1CN([C@H](C)CO)C(=O)c2cc(NC(=O)c3ccccc3)ccc2O[C@@H](C)CCCCO[C@@H]1CN(C)C(=O)CCC(F)(F)F | · | · | · | · | · | 0 | · | ·
COc1ccc2nc(NC(=O)Nc3ccccc3OC)sc2c1 | -28 | 12 | -1 | -8 | -2 | 0 | · | ·
Cc1nc2cc(C(=O)NCc3ccc4c(c3)OCO4)ccc2n1-c1ccc(Br)cc1 | -8 | -4 | -28 | -5 | -7 | 1.6* | -0.051 | i
O=C(NCC(=O)N(CC1CCCO1)C(C(=O)NC1CCCCC1)c1cccnc1)c1cccs1 (configuration not stated) | 11 | 1 | -6 | 22 | -1 | 18* | 0.14 | i
C[C@H]1CCCCO[C@H](CN(C)S(=O)(=O)c2ccccc2)[C@@H](C)CN([C@@H](C)CO)C(=O)c2cc(NC(=O)Nc3ccc(F)cc3)ccc2O1 | · | · | · | · | · | 0 | · | ·
Cc1ccccc1NC(=O)/C(C#N)=C\c1ccsc1 | 3 | -5 | -4 | -5 | -2 | 0 | · | ·
CC(O)CNc1nc2c(c(=O)n(Cc3cccc(Cl)c3)c(=O)n2C)n1C (configuration not stated) | 1 | -2 | -9 | 3 | 0 | 0 | · | ·
COc1ccc(/C=C(\C#N)c2nc3ccccc3[nH]2)cc1O | 21 | · | -1 | · | 7 | 0 | · | ·
COC(=O)C[C@H]1CC[C@@H]2[C@@H](COc3ccc(NC(=O)Nc4ccc(C#N)cc4)cc3C(=O)N2C)O1 | · | · | · | · | · | 1.3* | -0.13 | 2.4µM* | FGF22 TSA=0
CCNC(=S)Nc1ccc(Oc2ccccc2)cc1 | -4 | -4 | -2 | 12 | -3 | · | · | ·
NC(=O)c1ccsc1NC(=O)COC(=O)Cc1c[nH]c2ccccc12 | · | -3 | · | 1 | 26* | 1.8* | · | i
C[C@H]1CN([C@@H](C)CO)C(=O)c2cccc(NS(=O)(=O)c3cn(C)cn3)c2O[C@@H]1CN(C)Cc1ccncc1 | · | · | · | · | · | 0 | · | ·
CC(=O)Nc1cccc(NC(=O)c2ccc3[nH]c(C)c(C)c3c2)c1 | -7 | 0 | -11 | 0 | 28* | 1.9* | -0.012 | i | FGF22 TSA=0
O=[N+]([O-])c1ccc(/C=N/Nc2nc(NCc3ccccc3)nc(N3CCOCC3)n2)cc1 | 1 | -4 | 1 | -5 | 1 | 42 | · | ·
Cc1cccnc1NC(=O)CCCN1C(=O)c2ccccc2C1=O | 4 | 5 | -4 | 5 | 2 | 17* | 0.22 | i
C[C@H](NC(=O)C[C@@H]1CC[C@@H]2[C@H](COC[C@@H](O)CN2C(=O)Nc2cccc(Cl)c2)O1)c1ccccc1 | · | · | · | · | · | 1.5* | -0.005 | i
COc1c(O)ccc(/C=C(\C#N)c2nc3ccccc3[nH]2)c1[N+](=O)[O-] | -2 | -9 | -2 | -23 | 23* | 1.4* | -0.11 | i
O=c1oc(-c2ccc(O)c(O)c2)cc2cc(O)cc(O)c12 | · | · | · | · | 20* | 1.5* | -0.15 | i
SMILES | HCV NS3 hel inh | EBNA-1 inhibitor | DNA FID counter | ZTA counter | NR3A LBD binder | FGF22 binding-1 | FGF22 binding-2 | SYPRO no-protein | others
CCOC(=O)CN1C(=O)S/C(=C\c2ccc(-c3cccc(C(=O)O)c3C)o2)C1=O | · | 5 | · | 4 | -1 | 0 | · | ·
O=C(O)c1cccc(NS(=O)(=O)c2ccc(-c3ccc(S(=O)(=O)Nc4cccc(C(=O)O)c4)cc3)cc2)c1 | -1 | -3 | -19 | -3 | 6 | 21* | -0.46 | i
CCCNC(=O)Nc1ccc2c(c1)OC[C@@H](C)N(C(=O)C1CC1)C[C@H](C)[C@@H](OC)CN(C)C2=O | · | · | · | · | · | -1 | · | ·
CC(C)CCNC(=O)c1onc(CSc2ccncc2)c1C(=O)NCCC(C)C | · | 4 | · | -4 | -11 | 18* | 0.095 | 8.3µM*
Cc1noc(C)c1NC(=O)Nc1ccc2c(c1)CC(=O)N([C@H](C)CO)C[C@H](C)[C@@H](CN(C)S(=O)(=O)c1cn(C)cn1)O2 | · | · | · | · | · | 0 | · | ·
Cc1noc(C)c1S(=O)(=O)Nc1ccc2c(c1)CC(=O)N([C@H](C)CO)C[C@H](C)[C@@H](CN(C)C)O2 | · | · | · | · | · | 0 | · | ·
COc1ccc(S(=O)(=O)N(C)C[C@H]2OCCCC[C@H](C)Oc3ccc(NC(=O)c4ccncc4)cc3C(=O)N([C@@H](C)CO)C[C@@H]2C)cc1 | · | · | · | · | · | 0 | · | ·
C=C1C(=O)CC2=C1[C@](Cc1ccc(F)cc1)(C(=O)OC)N(C(=O)c1ccccc1)C2 | · | · | · | · | · | 0 | · | ·
COc1nsnc1NS(=O)(=O)c1ccc(NC(=S)NC(=O)c2cccnc2)cc1 | 3 | -5 | -10 | -5 | 1 | 1.6* | -0.021 | i
CCOC(=O)c1ccc(NC(=S)N2CCC(O)CC2)cc1 | 1 | 0 | -1 | 14 | -1 | 0 | · | ·
CC(=O)Nc1ccc(S(=O)(=O)NCCc2c[nH]c3ccc(C)cc23)cc1 | 20 | · | -1 | · | 4 | 1.4* | 0.079 | i
C[C@@H]1CN([C@@H](C)CO)C(=O)c2cc(-c3ccncc3)cnc2O[C@H]1CN(C)C(=O)Cc1cccnc1 | · | · | · | · | · | 0 | · | ·
CN1C(=O)c2cc(NC(=O)C3CCCCC3)ccc2OC[C@H]2O[C@H](CC(=O)NCCc3ccncc3)CC[C@@H]21 | · | · | · | · | · | 0 | · | ·
CCC(=O)N1C[C@H](O)COC[C@H]2O[C@H](CC(=O)NCC3CCCCC3)CC[C@@H]21 | · | · | · | · | · | 0 | · | ·
